KCNQ1 act: potentiators or activators of KCNQ1 channel, primary screen, cell-based, thallium flux, high-throughput | CHO-K1 KCNQ1, thallium flux FluxOR fluorescence; active compounds read high | B-score at 10 µM | hit rate 0.35% among 310,000 | AID 2648, 2010;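 active = fluorescence ratio B-score, a plate-corrected score, at least three library SD, with initial intensity B-score within 5 SD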
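Medium – assay buffer, equal DMSO in all wells · Material – CHO-K1 cell line with stable KCNQ1 potassium channel expression · Signal – kinetic FluxOR thallium fluorescence, 10-s 1-Hz baseline, 110-s post-stimulus read · Compound – single concentration per compound, DMSO matched to controls · Schedule – 37 °C overnight plating, 90-min dark dye load, 20-min compound pretreatment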
KCNK9 block: KCNK9 potassium channel inhibitors, primary screen, HEK293 cells, thallium flux; hit rate 1.2% among 310,000; FluxOR thallium flux fluorescence; active compounds read low; B-score at 10 µM; Potassium channel subfamily K member 9 (Homo sapiens), Q9NPC2;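 active = ratio B-score over 3 SD below the library mean, with starting fluorescence within 5 SD of its mean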;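 also: negative B-score means less thallium flux so channel inhibition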
Target sequence (Q9NPC2 whole entry, looked up): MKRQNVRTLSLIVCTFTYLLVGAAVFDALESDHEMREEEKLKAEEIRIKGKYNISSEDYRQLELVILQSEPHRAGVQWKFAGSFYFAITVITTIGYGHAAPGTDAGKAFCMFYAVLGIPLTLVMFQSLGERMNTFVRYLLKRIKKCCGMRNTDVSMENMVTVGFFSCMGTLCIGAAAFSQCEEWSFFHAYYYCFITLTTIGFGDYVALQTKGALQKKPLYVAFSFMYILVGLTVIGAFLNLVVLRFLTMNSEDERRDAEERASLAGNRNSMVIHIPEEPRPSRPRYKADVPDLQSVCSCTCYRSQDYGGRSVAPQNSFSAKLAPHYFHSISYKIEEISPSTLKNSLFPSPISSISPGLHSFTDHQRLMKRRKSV
hERG protect: hERG rescue from dofetilide block, primary screen, cell-based, CHO-hERG, FluxOR thallium flux, dofetilide IC70; Voltage-gated inwardly rectifying potassium channel KCNH2 (Homo sapiens), Q12809; dofetilide IC70 present; activation (rescue from dofetilide block), less the hit threshold, % at 10 µM; hit rate 0.51% among 310,000; AID 1511, 2009;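 active = activation above the mean of controls blocked by dofetilide plus 5 SD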;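 also: thallium influx through hERG after potassium depolarization seen as dye fluorescence rise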
KCNK3 block: human KCNK3 channel inhibitors, primary screen, CHO cells, FluxOR thallium flux, B-score; hit rate 0.84% among 340,000; FluxOR fluorescence; active compounds read low; Potassium channel subfamily K member 3 (Homo sapiens), O14649; B-score at 10 µM;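 active = B-score under library mean minus 4 SD, starting fluorescence ratio at most library mean plus 5 SD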;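 also: more negative B-score means stronger inhibition of thallium flux through KCNK3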
KCNQ1 block: inhibitors of human KCNQ1 channel, primary screen, cell-based, thallium flux, high-throughput | Potassium voltage-gated channel subfamily KQT member 1 (Homo sapiens), P51787 | CHO-K1 KCNQ1, FluxOR thallium flux fluorescence; active compounds read high | B-score at 10 µM | hit rate 1.3% among 310,000;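 active = compounds whose thallium flux B-score, printed positive for inhibition, exceeds three library SD while starting fluorescence stays within three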;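 also: channel opened by potassium depolarization with thallium stimulus after 20 min compound exposure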
Kir21 block: inhibitors of mouse Kir2.1 inward-rectifier potassium channel | HEK293-Kir2.1, FluxOR thallium flux fluorescence; active compounds read low | B-score at 10 µM | hit rate 0.85% among 310,000;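 active = fluorescence ratio B-score at or below minus 3 SD of library scores, with starting-brightness B-score within 2 SD, cut at about -4.2 in these data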;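 also: channel flux triggered by added potassium and thallium sulfate stimulus; B-score of peak minus minimum fluorescence over baseline after thallium stimulus; more negative B-score means stronger Kir2.1 block with less thallium influx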
KCNK3 confirm: retest of human KCNK3 channel inhibitors, confirmation, CHO cells, FluxOR thallium flux, triplicate; shares compounds with KCNK3 block; AID 651638, 2012; hit rate 99% among 2,400; FluxOR fluorescence; 0% buffer, 100% carvedilol maximal block; ratio percent of control, % at 10 µM;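 active = ratio percent of control, averaged over triplicates, above buffer control mean plus 5 SD, cut at about 64% in these data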;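 also: ratio is the fluorescence rise from min to max over baseline after thallium stimulus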
KCNK3 uninduced: thallium flux inhibition in non-induced cells, primary screen, counter-screen for KCNK3 inhibitor project, cell-based, non-induced KCNK3 line, FluxOR thallium, triplicate | AID 651747, 2012 | non-induced KCNK3 parental cells; active compounds read low | thallium flux ratio (lower = more inhibition) at 10 µM | shares compounds with KCNK3 block | hit rate 40% among 2,400;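 active = thallium flux ratio, averaged over three wells, more than 5 SD below the buffer control mean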;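 also: host cells are CHO cells without KCNK3 induction; ratio is peak minus trough fluorescence over baseline then normalized to buffer controls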
An asterisk follows results filed as active; i = inactive; . = no result shown. Rows were chosen to be rich in hits. Some 3.7% of all compounds tested hit in one or more screens of this group.

SMILES	KCNQ1 act	KCNK9 block	hERG protect	KCNK3 block	KCNQ1 block	Kir21 block	KCNK3 confirm	KCNK3 uninduced
CC(=O)c1cccc(NS(=O)(=O)N2CCOCC2)c1	i	i	-1	i	i	0.93	.	.
Cc1ccc[n+](CC(=O)Nc2cc(C(F)(F)F)ccc2Cl)c1	i	i	-4	i	i	0.64	.	.
CCOc1ccccc1NC(=O)C(NCCc1ccc(OC)cc1)c1ccccc1 (stereo not drawn)	i	i	-6	-10*	6*	0.01	132*	0.13*
Fc1ccc(/C=N/N2CCN(Cc3ccccc3)CC2)cc1	i	i	-12	i	i	0.02	.	.
CCN(C(=O)COC(=O)c1ccc(=O)n(Cc2ccccc2)n1)C1CCS(=O)(=O)C1 (stereo not drawn)	.	.	.	i	.	.	.	.
CCOC(=O)c1c(NC(=O)CSc2nnc3ccccn23)sc2c1CCC2	i	i	-14	i	i	-0.78	.	.
CC(=O)C1=C(C)NC(SCC(N)=O)=C(C#N)C1c1ccco1 (stereo not drawn)	i	i	-5	i	i	0.01	.	.
Cc1ccc(SC(CC(=O)c2ccc(F)cc2)C(=O)O)cc1 (stereo not drawn)	i	i	-8	i	i	0.05	.	.
O=C(CSc1ccccc1Cl)N1CCC(c2nc3ccccc3s2)CC1	i	i	-8	-9.8*	i	1.2	107*	i
O=C(c1nc2ccc(Cl)cn2c1CNCCc1cnccn1)N1CCCCCCC1	i	i	-13	i	i	-2.1	.	.
COCc1c(C(=O)N2CCc3ccccc32)oc2ccccc12	i	i	-4	-11*	i	-0.02	86*	i
CCCCNC(=S)N1CCN(C(c2ccccc2)c2ccccc2)CC1	i	-6.8*	-28	-11*	i	-1.1	93*	0.11*
CC1CC(C)(C)NC2(CCCC2)N1 (stereo not drawn)	.	.	.	i	.	.	.	.
CN(CCOc1ccccc1)CC(=O)Nc1cccc(Br)c1	i	i	-14	-9.2*	i	0.03	94*	i
CS(=O)(=O)N(CCCC(=O)N1CCCCCC1)c1cccc(Cl)c1	i	i	-7	i	i	1.7	.	.
Cn1c(SCc2ccccc2Br)nc2ccccc2c1=O	i	i	-11	-9*	i	1.6	134*	i
Cc1ccc(C(C[N+](=O)[O-])Sc2ccc(N)cc2)cc1 (stereo not drawn)	i	i	-5	i	i	-3.7	.	.
COc1cccc2c1OCC(C(=O)Nc1nccs1)=C2	i	i	-6	i	i	0.58	.	.
Cc1nnc(SCC(=O)Nc2nsc(-c3ccc(C(C)(C)C)cc3)n2)s1	i	i	-14	-9.9*	i	0.01	102*	i
CCOP(=O)(OCC)c1nc(-c2cccc3ccccc23)oc1NCc1ccc(OC)cc1	i	i	-23	-11*	i	0.78	107*	0.16*
CC(C)Cc1ccc(C(=O)NCc2ccc3c(c2)OCO3)o1	i	i	-9	i	i	-1.9	.	.
CC(C)n1nnc(-c2ccc(OCc3ccccc3F)cc2)n1	i	-7.9*	-7	-9.1*	i	0.15	99*	i
S=C1NCCc2ccc(Cl)cc2C1c1ccccc1Cl (stereo not drawn)	i	-6.7*	-6	-11*	i	-0.84	123*	i
COc1ccccc1CCNC(=O)CCn1c(=O)c2cccn2c2ccc(F)cc21	i	i	-10	i	i	0.15	.	.
COc1ccc(S(=O)(=O)Oc2ccc3cccc(N)c3c2)cc1	i	i	-9	-9.1*	i	-1.9	101*	i
SMILES	KCNQ1 act	KCNK9 block	hERG protect	KCNK3 block	KCNQ1 block	Kir21 block	KCNK3 confirm	KCNK3 uninduced
Cc1onc(-c2ccccc2)c1-c1ccnn1S(=O)(=O)c1ccc(Cl)cc1	i	i	-11	-9.4*	i	-3.6	103*	i
CC(C)C(CCNC(=O)CC(Cc1ccccc1)c1ccco1)c1ccco1 (stereo not drawn)	i	i	-15	-9.4*	i	-3.1	120*	0.15*
COc1ccc(-c2[nH]c3ccccc3c2SCCNC(=O)c2ccccc2)cc1	i	i	-15	-9.6*	i	0.22	117*	0.14*
CC1CCCCC1NC(=O)C(C)N1C(=O)c2ccccc2C1=O (stereo not drawn)	.	.	.	i	.	.	.	.
Fc1ccccc1-c1nc(-c2ccc(Cl)cc2)no1	i	i	-10	i	i	-1.6	.	.
CCOC(=O)N1CCC(N2Cc3cccc(C(=O)NC(C)c4ccc5c(c4)OCCO5)c3C2=O)CC1 (stereo not drawn)	i	i	-14	-13*	i	-0.02	101*	i
Oc1cccc(Nc2nc(O)c(/C=C3\C=Nc4ccccc43)s2)c1	.	.	.	-15*	.	.	148*	0.083*
COc1ccccc1N1CCN(C(c2cccs2)C(C)NS(=O)(=O)c2ccccc2)CC1 (stereo not drawn)	i	i	-14	-9.6*	6*	-0.51	96*	i
COc1ccc(Oc2nc(-c3ccccc3)ncc2C(=O)O)cc1	i	i	-3	i	i	-0.02	.	.
COc1ccc(Sc2ccc(NC(=O)c3ccccc3Cl)cc2C#N)cc1	i	i	-7	-12*	i	0.41	106*	0.15*
COc1ccccc1C(C)Nc1nc(-c2cccnc2)nc2ccccc12 (stereo not drawn)	i	i	-16	-11*	i	1.6	125*	i
C=CCNc1nc(-c2cc3ccccc3o2)cs1	i	i	-4	i	i	-0.28	.	.

High-throughput results: PubChem, Johns Hopkins Ion Channel Center
